This excerpt belongs to a sample that is enriched for hits.
Ecoli tolC: growth inhibitors of E. coli tolC mutant, primary screen, strain BW25113 ΔtolC::kan, 384-well; OD615; growth inhibition, % at 10 µM (by protocol); 65,000 compounds, 2.2% hits; AID 573, 2007;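 active = growth inhibition at or above a cutoff equal to the mean over every tested compound plus 3 SD, cut at about 60% in these data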;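 note: growth measured after 20 h incubation at 37 °C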
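Assay system: tolC-deleted E. coli BW25113. Medium: kanamycin-containing LB broth (50 µg/mL). Dosing: 10 µM final, single dose. Timing: bacterial growth with compound for 20 h at 37 °C. Detection: A615 absorbance measurement. Read-out basis: growth inhibition in percent.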
E coli WT exp: growth inhibitors of wild-type E. coli, primary screen, strain BW25113, expanded library, OD600; growth inhibition, % at 100 µM; 98,000 compounds, 0.15% hits; AID 710, 2007; OD600 absorbance;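 active = growth inhibition above about 50% at one test dose, limit read from the data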;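 note: growth measured after 20 h incubation at 37 °C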
HePTP inhibitor: inhibitors of human HePTP phosphatase, primary screen, biochemical, absorbance, leukemia target. recombinant HePTP phosphatase activity, OD absorbance. inhibition, % at 20 µM. 110,000 compounds, 0.64% hits. Tyrosine-protein phosphatase non-receptor type 7 (Homo sapiens), P35236; in the data active = inhibition above about 50%;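 note: plate controls were vehicle for no effect and reference inhibitor for full effect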
MKP-1 inh: MKP-1 phosphatase inhibitors, primary screen, biochemical, in vitro. Dual specificity protein phosphatase 1 (Homo sapiens), P28562. recombinant MKP-1, OMFP hydrolysis fluorescence. inhibition, %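 (compounds tested at a single concentration somewhere between 10 and 100 µM)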. 65,000 compounds, 0.15% hits. AID 374, 2006;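 active = inhibition above about 50%, limit read from the data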;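 note: 0% = DMSO max control wells and 100% = wells with enzyme stopped by NaOH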
Cdc25B block: inhibitors of Cdc25B phosphatase catalytic domain, primary screen, biochemical, OMFP fluorescence | recombinant Cdc25B, OMFP fluorescence Ex485/Em525 | inhibition, %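 (compounds tested at 10 µM final in the well)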 | 65,000 compounds, 0.1% hits | AID 368, 2006; in the data active = inhibition above about 50%
Target sequence (P30305 whole entry, looked up, the tested form may be a part): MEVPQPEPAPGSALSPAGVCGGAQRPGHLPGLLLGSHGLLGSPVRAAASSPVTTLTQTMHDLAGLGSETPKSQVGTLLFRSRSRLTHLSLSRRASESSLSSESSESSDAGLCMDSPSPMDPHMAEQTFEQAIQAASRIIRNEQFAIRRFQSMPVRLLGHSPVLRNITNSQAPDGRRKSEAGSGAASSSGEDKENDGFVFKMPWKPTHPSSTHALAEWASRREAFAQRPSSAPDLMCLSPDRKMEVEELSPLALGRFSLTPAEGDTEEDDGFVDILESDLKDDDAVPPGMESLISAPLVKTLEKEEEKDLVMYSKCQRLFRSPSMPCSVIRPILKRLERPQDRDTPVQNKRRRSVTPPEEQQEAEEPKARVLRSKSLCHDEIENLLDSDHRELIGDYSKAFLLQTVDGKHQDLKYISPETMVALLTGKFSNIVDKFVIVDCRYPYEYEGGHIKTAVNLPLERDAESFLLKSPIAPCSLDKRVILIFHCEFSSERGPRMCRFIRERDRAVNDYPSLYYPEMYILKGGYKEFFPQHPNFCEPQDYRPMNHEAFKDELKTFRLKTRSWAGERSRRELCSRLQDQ
MMP13 inh: human MMP13 inhibitors, primary screen, biochemical, FRET peptide cleavage; Collagenase 3 (Homo sapiens), P45452; MMP-13 fTHP FRET cleavage, Mca fluorescence; inhibition, % at 4 µM; 65,000 compounds, 0.07% hits; AID 570, 2006;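 active = inhibition above the mean of compound-free control plate wells plus 3 SD, cut at about 14% in these data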;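 note: 0% = DMSO wells and 100% = wells with reference MMP-13 inhibitor after basal subtraction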
* marks the source's active call; other numbers are inactive results; . = not tested or not shown.

SMILES	Ecoli tolC	E coli WT exp	HePTP inhibitor	MKP-1 inh	Cdc25B block	MMP13 inh
O=C(c1cccc(F)c1)N1CCN(c2ccc(Cl)cc2)CC1	.	.	0	.	.	.
Cc1nn(-c2ccc(F)cc2)c2sc(C(=O)N3CCCCCC3)cc12	97*	-22	9	0	-18	0
O=C(O)c1ccccc1C(=O)Nc1nncs1	.	.	-4	.	.	.
COc1cccc(-c2noc(-c3cccs3)n2)c1	94*	-8	0	14	-2	0
CCCOC(=O)/C(C(N)=NCc1ccccc1)=C(\O)OCCC	62*	13	-7	6	-15	2
COc1ccc(/C=N/NC(=O)c2cc(-c3ccc4ccccc4c3)n[nH]2)cc1O	.	.	68*	.	.	.
Cc1cccc(OCC(=O)Nc2ccc3oc4ccccc4c3c2)c1	.	.	8	.	.	.
CCOc1ccc(N(CC(=O)O)S(=O)(=O)c2ccc(SC)cc2)cc1	.	.	7	.	.	.
CCCCN(CCCC)C(=O)CSc1nnc(-c2cc(OC)c(OC)c(OC)c2)o1	71*	-4	6	11	-5	2
CCCn1c2ccccc2c2nc3ccccc3nc21	69*	-10	3	-5	-16	-4
Cc1nnc(NC(=O)c2ccc3ccccc3c2)o1	31	50*	6	1	-9	-1
O=C(O)c1cccc(N2C(=O)c3ccc(OCCOc4ccc5c(c4)C(=O)N(c4cccc(C(=O)O)c4)C5=O)cc3C2=O)c1	.	.	104*	.	.	.
Cc1cc(Cl)ccc1OCCOCCN1CCC(C)CC1	.	.	0	.	.	.
O=C(N/N=C/c1ccc(O)cc1)c1cc2ccccc2cc1O	.	.	4	.	.	.
O=C(NCc1ccc2c(c1)OCO2)c1cccc(Cl)c1	-13	-4	6	-4	2	-2
Cn1cccc1/C=C1/C(=O)NC(=S)N(c2cccc(Cl)c2)C1=O	.	.	101*	.	.	.
Cc1cc(NC(=O)c2noc3c2CCc2ccccc2-3)no1	-6	-7	9	7	2	2
Clc1ccc(CC(Cc2nc3ccccc3[nH]2)c2nc3ccccc3[nH]2)cc1 (centres undefined)	.	.	-2	.	.	.
COC(=O)c1ccc(NC(=O)CN2CCN(c3cccc(Cl)c3)CC2)cc1	75*	-13	-5	24	-8	-6
O=C(c1ccc(COc2ccc3c(c2)CCC3)o1)N1CCN(c2ccccc2)CC1	67*	.	.	13	-31	0
Cc1onc(-c2ccccc2Cl)c1C(=O)Nc1sc2c(c1C#N)CCC2	83*	-19	-5	-21	-4	-1
CC1=NN(c2cccc(C(=O)O)c2)C(=O)/C1=C\c1ccc(-c2cc([N+](=O)[O-])ccc2C)o1	.	.	56*	.	.	.
CC(=O)Nc1ccc2c(c1)C1C=CCC1C(c1ccccc1F)N2 (centres undefined)	.	.	2	.	.	.
CN1CCN(c2ccc([N+](=O)[O-])cc2C(=O)Nc2ccc(Cl)c(Cl)c2)CC1	.	.	3	.	.	.
OC1(c2cccc(C(F)(F)F)c2)CCN(c2ncnc3c2[nH]c2ccc(F)cc23)CC1	100*	-9	4	30	4	-92
SMILES	Ecoli tolC	E coli WT exp	HePTP inhibitor	MKP-1 inh	Cdc25B block	MMP13 inh
Cc1ccc(N2NC(=O)/C(=C/c3ccccc3O)C2=O)cc1C	.	.	5	.	.	.
CC(=O)/C(=N/Nc1ccccc1)N1CCOCC1	.	-4	.	.	.	.
COc1ccc(-c2cn3c(C)c(C(=O)Nc4cccc(C)n4)sc3n2)cc1	4	-8	7	51*	-13	-2
O=C(Nc1scc(-c2cccs2)c1C(=O)O)c1cccs1	75*	-3	-7	12	-12	3
O=c1[nH]cnc2[nH]ncc12	-9	.	.	74*	-3	.
CCOC(=O)CCSc1nc2c(c(C(F)(F)F)c1C#N)CCC2	66*	0	-4	-11	-13	-4
C=CCn1c2ccccc2c2nnc(SC)nc21	.	.	8	.	.	.
COc1ccc(NC(=O)CSc2nnc(-c3ccccc3)n2Cc2ccco2)cc1OC	.	-8	.	.	.	.
Cc1onc(-c2c(F)cccc2Cl)c1C(=O)Nc1nc2c(s1)CCCC2	63*	-16	6	-1	-4	1
O=C(Nc1nccs1)c1cccc(N2C(=O)c3ccc([N+](=O)[O-])cc3C2=O)c1	.	.	9	.	.	.
COc1ccc(/C=C/C(=O)Nc2ccc(OC)cc2OC)cc1	.	.	-6	.	.	.
COc1ccc2[nH]c3c(=O)n(CCCCC(=O)N4CCCC4)c(=S)[nH]c3c2c1	100*	1	0	38	-5	-18
CC(=O)c1c(C)nn2c3ccccc3n(C)c12	.	.	-8	.	.	.
COc1ccccc1-c1cc(C(F)(F)F)nc(N2CCN(c3ccccc3)CC2)n1	-5	-10	4	0	-12	11
CC(C)Cn1c(=O)c(C(=O)Nc2ccccc2S(N)(=O)=O)c(O)c2ccccc21	100*	-3	-6	11	-1	-7
CC(=O)Nc1ccccc1NC(=O)COc1ccc(C)cc1	.	.	-9	.	.	.
CC1CN(c2oc(COc3ccc(Cl)cc3Cl)nc2C#N)CC(C)O1 (centres undefined)	81*	-12	6	11	-9	2
O=C(c1c[nH]c2ccccc12)C(O)C(c1ccccc1)N1CCOCC1 (centres undefined)	-2	5	6	10	-4	0
COC(=O)c1ccc(C(=O)OC)c(NC(=O)CC(c2ccccc2)c2ccccc2)c1	.	.	8	.	.	.
O=C(c1ccc(COc2ccccc2Cl)o1)N1CCN(c2ccccc2)CC1	84*	-26	7	-1	-15	3
O=C(c1c(Cl)cccc1Cl)N1CCN(c2ccccn2)CC1	0	6	6	3	4	1
CCOc1ccc(NC(=O)c2cccc(Oc3ccccc3)c2)c([N+](=O)[O-])c1	.	.	5	.	.	.
CCN(CC)c1ccc(N2C(=O)/C(=C/c3ccc(OC)cc3)SC2=S)cc1	.	.	3	.	.	.
CCOc1ccc(N2C(=O)CC(NCc3ccc(S(N)(=O)=O)cc3)C2=O)cc1 (centres undefined)	.	.	-5	.	.	.
CC1Oc2ccccc2N(Cc2ccccc2Cl)C1=O (centres undefined)	61*	-9	13	0	-3	-4
SMILES	Ecoli tolC	E coli WT exp	HePTP inhibitor	MKP-1 inh	Cdc25B block	MMP13 inh
Clc1ccc(OCc2nc(-c3ccccn3)n[nH]2)cc1	85*	13	2	-11	1	0
O=C(c1noc2c1CCc1ccccc1-2)N1CCCc2ccccc21	99*	-10	6	0	4	2
Cc1ccc(OCCOc2ccc(Br)cc2/C=N/n2cnnc2)cc1C	.	.	7	.	.	.
Cc1cc(NC(=O)CCCOc2ccc(Cl)cc2Cl)no1	-13	-5	3	8	64*	3
COc1ccc2ccccc2c1C=Nc1ccc(C)c(I)c1	.	.	-8	.	.	.
CCOC(=O)c1cnc(-n2nc(C)cc2C)nc1NC(C)c1ccccc1 (centres undefined)	100*	-6	10	4	6	-5
Cc1cc(C)c(C#N)c(N2CCN(CCOc3ccc(Cl)cc3)CC2)n1	100*	7	0	9	-17	2
